This is an account of results in the array DNA melting data of Ke et al. (doi:10.1101/2024.01.08.574731).

Series [1] in a line: folding enthalpy; higher = less favourable; fluorescence melt of hairpins on a sequencing array, two-state fit. As to conditions: sodium 0.088 M. In a few lines: (§1)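 Folding enthalpy and melting temperature were estimated with bootstrapped two-state fits and combined across four replicates by inverse-variance weighting, with fitted temperatures raised by 9.35 °C to match UV melts. The data were Cy3 fluorescence of library hairpins, with annealed Cy3 and quencher oligos, on a sequenced MiSeq flow cell in 50 mM Na-HEPES pH 8.0, 25 mM NaCl, imaged in 2.5 °C steps up to 60 °C and normalised to pre-quench Cy3 and control constructs.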

A short description of series [2]: melting temperature; fluorescence melt of hairpins on a sequencing array, two-state fit, raised by 9.35 °C to match UV melts. As to conditions: sodium 0.088 M. In short, it runs like this:
as §1

As for GTCGTAGGAAACTATGAC (((.(((....))).))), the folding enthalpy in series [1] is -35.4 kcal/mol. Besides, in series [2], the Tm is 45.2 °C.
For GTCGTAGGAAACTGCGAC ((((.((....)).)))), the folding enthalpy in series [1] is -55.2 kcal/mol. For the same sequence, in series [2], the Tm came out at 53.5 °C.
The corresponding values for GTCGTAGGAAACTGTGAC (((..((....))..))) are -16.6 kcal/mol and 30.8 °C.
As to GTCGTCCCGAAAGGGGAC (((..(((....)))))), the folding enthalpy in series [1] is -11.7 kcal/mol. In series [2], the Tm amounted to 45.1 °C.
The corresponding values for GTCGTCCGAAAGGAGAC (((.(((....)))))) are -20.6 kcal/mol and 49.3 °C.
As to GTCGTCGAAAGACAGAC ((((((....))).))), the folding enthalpy in series [1] is -26.7 kcal/mol. In series [2], the Tm stood at 51.6 °C.
The corresponding values for GTCGTCGAAAGACAGGAC ((((((....)))..))) are -18.3 kcal/mol and 41 °C.
The corresponding values for GTCGTCGAAAGACTGAC ((((((....))).))) are -19.4 kcal/mol and 47.5 °C.
As to GTCGTCGAAAGACTTGAC ((((((....)))..))), the folding enthalpy in series [1] is -17 kcal/mol. For the same sequence, the Tm in series [2] turned out to be 38.4 °C.
Consider GTCGTCGGAAACGACGGC (.(((((....))))).), for which, in series [1], the folding enthalpy is -25.2 kcal/mol. For the same sequence, the Tm in series [2] amounted to 65.5 °C.
The corresponding values for GTCGTCTCGAAAGAGGAC (((..(((....)))))) are -21.6 kcal/mol and 39 °C.
In the case of GTCGTGAAAACGAC (((((....))))), the folding enthalpy in series [1] was -30.5 kcal/mol. In addition, in series [2], the Tm was 60.8 °C.
The matching figures for GTCGTGCCGAAAGGCGAC (((..(((....)))))): -13.9 kcal/mol and 44.6 °C.
On to GTCGTGCGAAAGCAAGAC (((.(((....))).))), for which the folding enthalpy in series [1] is -34.7 kcal/mol. The Tm in series [2] came to 59.7 °C.
The matching figures for GTCGTGCGAAAGCAGAC (((.(((....)))))): -21.2 kcal/mol and 56.5 °C.
The matching figures for GTCGTGGGAAACCACAAC ((.((((....)))).)): -15.7 kcal/mol and 40.3 °C.
The corresponding values for GTCGTGGGAAACCATGAC (((.(((....))).))) are -45.9 kcal/mol and 52.5 °C.
Turning to GTCGTTACGAAAGTAGAC (((..(((....)))))), in series [1], the folding enthalpy is -29.1 kcal/mol. Also, the Tm in series [2] worked out at 44.8 °C.
For the sequence GTCGTTGCGAAAGCAGAC (((..(((....)))))), in series [1], the folding enthalpy was -21.1 kcal/mol. Also, the Tm in series [2] was determined as 49.2 °C.
The corresponding values for GTCTAAGGAAACTTAGGC (.(((((....))))).) are -25.5 kcal/mol and 38.1 °C.
The matching figures for GTCTACACGAAAGTGGAC (((..(((....)))))): -14.1 kcal/mol and 37.2 °C.
The matching figures for GTCTACGAAAGTAAAGAC ((((((....)))..))): -23.8 kcal/mol and 37.3 °C.
As to GTCTACGAAAGTAGAGAC ((((((....)))..))), in series [1], the folding enthalpy was -12.8 kcal/mol. Moreover, the Tm in series [2] turned out to be 40.1 °C.
The corresponding values for GTCTACGAAAGTAGCGAC ((((((....)))..))) are -17.6 kcal/mol and 47 °C.
The corresponding values for GTCTACGAAAGTATGAC ((((((....))).))) are -23.8 kcal/mol and 42.3 °C.
For GTCTACGGAAACATAGAC (((((.(....).))))), the folding enthalpy in series [1] is -27.1 kcal/mol. Besides, the Tm in series [2] was 31 °C.
The matching figures for GTCTACGGAAACGTGGAC (((.(((....))).))): -39.8 kcal/mol and 53.1 °C.
The matching figures for GTCTAGCCGAAAGGCGAC (((..(((....)))))): -10.8 kcal/mol and 43.1 °C.
For the sequence GTCTAGGGAAACTTAGAC (((((.(....).))))), the folding enthalpy in series [1] was -36.3 kcal/mol. Besides, the Tm in series [2] was 37.4 °C.
The corresponding values for GTCTATCGAAAGATTGAC (((.(((....))).))) are -35.1 kcal/mol and 46.3 °C.
Consider GTCTATGGAAACATGGAC (((.(((....))).))), for which the folding enthalpy in series [1] was -31.1 kcal/mol. Besides, in series [2], the Tm is 45.6 °C.
As for GTCTCACGAAAGTGTGAC (((.(((....))).))), in series [1], the folding enthalpy is -43.4 kcal/mol. For the same sequence, in series [2], the Tm is 53.8 °C.
The corresponding values for GTCTCAGGAAACTGAGAC (((((((....))))))) are -46.1 kcal/mol and 59.5 °C.
The corresponding values for GTCTCAGGAAACTGGGAC (((.(((....))).))) are -35.6 kcal/mol and 49.8 °C.
The corresponding values for GTCTCCCGAAAGGGTGAC (((.(((....))).))) are -31.1 kcal/mol and 56.5 °C.
As to GTCTCCGAAAGGAACGAC ((((((....)))..))), the folding enthalpy in series [1] is -23.5 kcal/mol. The Tm in series [2] was 36.3 °C.
The matching figures for GTCTCCGAAAGGAAGAC ((((((....))).))): -27.2 kcal/mol and 52.1 °C.
The matching figures for GTCTCCGAAAGGACAGAC ((((((....)))..))): -17.3 kcal/mol and 37.2 °C.
Take GTCTCCGAAAGGACCGAC ((((((....)))..))): the folding enthalpy in series [1] was -16.9 kcal/mol. In addition, in series [2], the Tm was found to be 28.2 °C.
Consider GTCTCCGAAAGGAGAGAC ((((((....)))..))), for which the folding enthalpy in series [1] is -11.4 kcal/mol. Moreover, in series [2], the Tm turned out to be 48 °C.
GTCTCCGAAAGGATCGAC ((((((....)))..))): the folding enthalpy in series [1] is -14.7 kcal/mol. Moreover, the Tm in series [2] amounted to 31.4 °C.
The corresponding values for GTCTCCGAAAGGATGGAC ((((((....)))..))) are -17.6 kcal/mol and 35.2 °C.
The matching figures for GTCTCCGGAAACGGAAAC ((.((((....)))).)): -16.2 kcal/mol and 36.3 °C.
The corresponding values for GTCTCGCCGAAAGGCGAC (((..(((....)))))) are -6.03 kcal/mol and 39.5 °C.
In the case of GTCTCGGGAAACCGAGGC (.(((((....))))).), the folding enthalpy in series [1] was -29 kcal/mol. Further, the Tm in series [2] was determined as 57.6 °C.
The matching figures for GTCTCGGGAAACTGAGAC (((((.(....).))))): -42.9 kcal/mol and 51.5 °C.
The corresponding values for GTCTCTGGAAACAGAGAC (((((((....))))))) are -42.5 kcal/mol and 62.8 °C.
The matching figures for GTCTGAACGAAAGTTGAC (((..(((....)))))): -16.4 kcal/mol and 31.7 °C.
On to GTCTGAGGAAACTTAGAC ((((.((....)).)))), for which the folding enthalpy in series [1] was -30.7 kcal/mol. Further, in series [2], the Tm is 39.9 °C.
Turning to GTCTGCGAAAGCACGAC ((((((....))).))), in series [1], the folding enthalpy was -21.5 kcal/mol. The Tm in series [2] was found to be 50.2 °C.
The matching figures for GTCTGCGAAAGCAGCGAC ((((((....)))..))): -12.5 kcal/mol and 60.6 °C.
The corresponding values for GTCTGCGAAAGCATTGAC ((((((....)))..))) are -14 kcal/mol and 40.2 °C.
The corresponding values for GTCTGCGGAAACGCAAAC ((.((((....)))).)) are -15.2 kcal/mol and 38 °C.
Turning to GTCTGCGGAAACGTAGGC (.((.((....)).)).), the folding enthalpy in series [1] was -26.7 kcal/mol. For the same sequence, in series [2], the Tm amounted to 42.4 °C.
The matching figures for GTCTGGACGAAAGTCGAC (((..(((....)))))): -17.6 kcal/mol and 38.4 °C.
The corresponding values for GTCTGGCGAAAGCCGGAC (((.(((....))).))) are -25.6 kcal/mol and 69 °C.
The corresponding values for GTCTGGGGAAACCCAAAC ((.((((....)))).)) are -14.3 kcal/mol and 31.8 °C.
Consider GTCTGTCCGAAAGGAGAC (((..(((....)))))), for which the folding enthalpy in series [1] was -15.1 kcal/mol. Besides, the Tm in series [2] worked out at 31.3 °C.
With GTCTTCCGAAAGGATGAC (((.(((....))).))), the folding enthalpy in series [1] is -42.4 kcal/mol. Moreover, the Tm in series [2] came out at 53.1 °C.
The matching figures for GTCTTCGAAAGAAAGAC ((((((....))).))): -21.8 kcal/mol and 42.6 °C.
The matching figures for GTCTTCGAAAGAACAGAC ((((((....)))..))): -16.6 kcal/mol and 28.3 °C.
As for GTCTTCGAAAGAAGAC ((((((....)))))), the folding enthalpy in series [1] is -30.3 kcal/mol. In series [2], the Tm was determined as 62.4 °C.
GTCTTGGGAAACCAGGAC (((.(((....))).))): in series [1], the folding enthalpy was -30.3 kcal/mol. In addition, in series [2], the Tm is 47.2 °C.
The matching figures for GTCTTGGGAAACTAAGGC (.(((.(....).))).): -19.4 kcal/mol and 29 °C.
Regarding GTCTTTCCGAAAGGAGAC (((..(((....)))))), in series [1], the folding enthalpy is -10.6 kcal/mol. Also, the Tm in series [2] was 29.2 °C.
The corresponding values for GTCTTTGCGAAAGCAGAC (((..(((....)))))) are -16.3 kcal/mol and 34.6 °C.
The matching figures for GTCTTTGGAAACAAAGGC (.(((((....))))).): -29.3 kcal/mol and 46.6 °C.
The corresponding values for GTGAAAGAAATTTCAC ((((((....)))))) are -29.4 kcal/mol and 44.3 °C.
For GTGAAAGGAAACTTTTAC ((.((((....)))).)), the folding enthalpy in series [1] is -22.9 kcal/mol. Also, the Tm in series [2] is 31.3 °C.
The matching figures for GTGAACGAAAGTTACAC ((((((....))).))): -17.7 kcal/mol and 38.8 °C.
The matching figures for GTGAACGAAAGTTATCAC ((((((....)))..))): -13.2 kcal/mol and 31 °C.
Regarding GTGAACGAAAGTTCTCAC ((((((....)))..))), the folding enthalpy in series [1] was -14.3 kcal/mol. The Tm in series [2] was found to be 35 °C.
The matching figures for GTGAACGAAAGTTGCCAC ((((((....)))..))): -9.75 kcal/mol and 25.9 °C.
